Assay results taken from ChEMBL document CHEMBL1125169, “Trifluoromethylacetylenic alcohols as affinity labels: inactivation of estradiol dehydrogenase by a trifluoromethylacetylenic secostradiol” (J Med Chem, 1990).

What was measured:
[1] = target: T1, 17-beta-hydroxysteroid dehydrogenase type 1 (Homo sapiens) (UniProt P14061); experiment: Tested by protection experiments to demonstrate the inactivation of estradiol dehydrogenase and the kinetic parameter Kapp was reported at a concentration of 20 uM
T1 sequence (whole entry): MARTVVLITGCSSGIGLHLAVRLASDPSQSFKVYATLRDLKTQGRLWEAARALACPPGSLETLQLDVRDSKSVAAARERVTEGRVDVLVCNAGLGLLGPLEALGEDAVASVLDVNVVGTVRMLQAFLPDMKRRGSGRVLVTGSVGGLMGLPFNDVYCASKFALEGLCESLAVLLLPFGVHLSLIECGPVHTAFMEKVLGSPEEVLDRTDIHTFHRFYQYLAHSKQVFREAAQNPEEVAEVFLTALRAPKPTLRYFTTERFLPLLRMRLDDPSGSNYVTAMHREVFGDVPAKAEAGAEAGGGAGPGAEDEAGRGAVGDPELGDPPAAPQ
Summary of the method: (§1)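 Inactivation of estradiol dehydrogenase with inhibitor at 20 μM, either alone or with a protecting ligand: 17β-estradiol or 17α-estradiol at 32 μM, or cofactors at 150 μM. Apparent inactivation rate constant (kapp, min⁻¹) was taken from least-squares fits of the time courses (r ≥ 0.992).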

[2] = The limiting half life time was reported
Summary of the method: (§2)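 Time-dependent inactivation of estradiol dehydrogenase was run at several inhibitor concentrations without NAD⁺, in 1 M carbonate buffer (pH 9.2) with glycerol omitted. Points are the mean of three experiments (two at 80 μM). Pseudo-first-order inactivation kinetics gave Ki and limiting t1/2.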

[3] = target: T1, 17-beta-hydroxysteroid dehydrogenase type 1 (Homo sapiens); experiment: Tested by protection experiments to demonstrate the inactivation of estradiol dehydrogenase and the kinetic parameter Kapp was reported at a concentration of 150 uM; summary of the method: as §1
[4] = target: T2, 17-beta-hydroxysteroid dehydrogenase type 1 (Homo sapiens, UniProt P14061); experiment: Tested for time-dependent inactivation of the enzyme that followed pseudo- first- order kinetics in the absence of NAD+ and the Ki values were reported; summary of the method: as §2
T2 sequence (P14061 whole entry): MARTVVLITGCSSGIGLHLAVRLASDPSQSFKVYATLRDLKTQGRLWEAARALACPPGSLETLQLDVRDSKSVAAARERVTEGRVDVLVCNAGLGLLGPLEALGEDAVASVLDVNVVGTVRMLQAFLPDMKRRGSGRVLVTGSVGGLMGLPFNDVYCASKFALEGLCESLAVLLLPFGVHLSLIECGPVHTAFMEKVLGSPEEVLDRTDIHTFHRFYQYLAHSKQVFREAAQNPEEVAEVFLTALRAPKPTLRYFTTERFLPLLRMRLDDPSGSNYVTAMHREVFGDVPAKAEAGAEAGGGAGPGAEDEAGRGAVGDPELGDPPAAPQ

[5] = target: T2, 17-beta-hydroxysteroid dehydrogenase type 1; experiment: Tested by protection experiments to demonstrate the inactivation of estradiol dehydrogenase and the kinetic parameter Ki app was reported at a concentration of 20 uM; conditions: read-out: Ki app; summary of the method: as §1
[6] = substrate: C#CC(O)[C@@]1(C)CCC2c3ccc(O)cc3CCC2C1

Work on `C[C@]12CC[C@@H]3c4ccc(O)cc4CC[C@H]3[C@@H]1CC[C@@H]2O` yielded a K app [1] of 0.013 min⁻¹.

`C[C@@]1(C(O)C#CC(F)(F)F)CCC2c3ccc(O)cc3CCC2C1` (single isomer, unassigned) showed a half-life [2] of 8 min, a K app [3] of 0.011 min⁻¹ and a K app [1] of 0.021 min⁻¹. The Ki [4] was 65 µM.

`C[C@]12CC[C@@H]3c4ccc(O)cc4CC[C@H]3[C@@H]1CC[C@@H]2O.NC(=O)C1=CN([C@@H]2O[C@H](COP(=O)(O)OP(=O)(O)OC[C@H]3O[C@@H](n4cnc5c(N)ncnc54)[C@H](O)[C@@H]3O)[C@@H](O)[C@H]2O)C=CC1` gave a K app [1] of 0.013 min⁻¹.

In the case of `C#CC(=O)[C@@]1(C)CCC2c3ccc(O)cc3CCC2C1` (stereo not given in full), the Ki [5] is reported as 2.8 µM.

With `C[C@]12CC[C@@H]3c4ccc(O)cc4CC[C@H]3[C@@H]1CC[C@H]2O` the K app [1] was 0.01 min⁻¹.

In the case of `NC(=O)C1=CN(C2OC(COP(=O)(O)OP(=O)(O)OC[C@H]3O[C@@H](n4cnc5c(N)ncnc54)[C@H](O)[C@@H]3O)[C@H](O)[C@@H]2O)C=CC1` (stereo not given in full), the K app [1] is reported as 0.025 min⁻¹.

`NC(=O)c1ccc[n+]([C@@H]2O[C@H](COP(=O)([O-])OP(=O)(O)OC[C@H]3O[C@@H](n4cnc5c(N)ncnc54)[C@H](O)[C@@H]3O)[C@@H](O)[C@H]2O)c1` gave a K app [1] of 0.013 min⁻¹.

For `C[C@]1(C(O)C#CC(F)(F)F)CCC2c3ccc(O)cc3CCC2C1` (stereo not given in full), the half-life [2] was 7 min, the K app [3] was 0.014 min⁻¹ and the K app [1] was 0.026 min⁻¹. It also gave a Ki [4] of 59 µM.

B1: 17-beta-hydroxysteroid dehydrogenase type 1 (Homo sapiens), P14061 (protein)
chain: MARTVVLITGCSSGIGLHLAVRLASDPSQSFKVYATLRDLKTQGRLWEAARALACPPGSLETLQLDVRDSKSVAAARERVTEGRVDVLVCNAGLGLLGPLEALGEDAVASVLDVNVVGTVRMLQAFLPDMKRRGSGRVLVTGSVGGLMGLPFNDVYCASKFALEGLCESLAVLLLPFGVHLSLIECGPVHTAFMEKVLGSPEEVLDRTDIHTFHRFYQYLAHSKQVFREAAQNPEEVAEVFLTALRAPKPTLRYFTTERFLPLLRMRLDDPSGSNYVTAMHREVFGDVPAKAEAGAEAGGGAGPGAEDEAGRGAVGDPELGDPPAAPQ
B1 showed a Km [6] of 79 µM.
